Entries after “also recorded” stand apart in the source; their conditions may differ. Like-named read-outs stand apart in the source and are kept apart here.
Legend:
[1] = Size-exclusion FPLC retention of nitrophorins, mutants and ligand complexes; assay type: physicochemical, Rhodnius prolixus; details: for dimer formation: under any conditions / at any pH
How it was run: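 Analytical run on Superdex75 at 4 °C in 100 mM sodium acetate, NaCl added to 220 mM total ionic strength. Protein at 1 mM was run at pH 5.0, 5.25, 5.5 and 5.75. Separately, protein from 1 to 0.025 mM was run at pH 5.0. Elution position compared with molecular weight standards.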

[2] = assay type: physicochemical, Rhodnius prolixus; details: pH 7.3; 0.88 mM; NO bound
How it was run: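 Recombinant nitrophorin refolded from inclusion bodies, reconstituted with excess hemin at pH 7.5, then purified by size-exclusion at pH 5.0. ¹H{¹⁵N} HSQC spectra recorded across pH: 0.2 mM protein at pH 5.0, 5.5 and 6.0; 0.8 mM at pH 6.5. pH 6.5 peaks assigned from pH 7.3 assignments, following cross-peaks through intermediate spectra. NO-bound sample run at 3.7 mM and after dilution to 0.88 mM.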

[3] = Stopped-flow kinetics of release of NO from the nitrophorins; assay type: binding, Rhodnius prolixus; details: 5–10 μM in 100 mM sodium phosphate buffer
How it was run: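 Stopped-flow measurement of NO release from NO-bound nitrophorins with native or M0-bearing N-termini. Dissociation Kd obtained at pH 5.0 and 7.5 in dilute solution, 5–10 μM protein in 100 mM sodium phosphate buffer.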

[4] = cited from earlier work

B1: D30A (protein)
chain: ACTKNAIAQTGFNKDKYFNGDVWYVTDYLALEPDDVPKRYCAALAAGTASGKLKEALYHYDPKTQDTFYDVSELQVESLGKYTANFKKVDKNGNVKVAVTAGNYYTFTVMYADDSSALIHTCLHKGNKDLGDLYAVLNRNKDAAAGDKVKSAVSAATLEFSKFISTKENNCAYDNDSLKSLLTK
monomer or dimer on the size-exclusion column ([1]; pH 5.0): monomers

B2: NP4-NO: NP4 with nitric oxide bound to the heme (protein)
chain: ACTKNAIAQTGFNKDKYFNGDVWYVTDYLDLEPDDVPKRYCAALAAGTASGKLKEALYHYDPKTQDTFYDVSELQVESLGKYTANFKKVDKNGNVKVAVTAGNYYTFTVMYADDSSALIHTCLHKGNKDLGDLYAVLNRNKDAAAGDKVKSAVSAATLEFSKFISTKENNCAYDNDSLKSLLTK
monomer or dimer on the size-exclusion column ([1]; pH 5.0): dimer | state of the dimer [2]: still highly dimerized

B3: K38A (protein)
chain: ACTKNAIAQTGFNKDKYFNGDVWYVTDYLDLEPDDVPARYCAALAAGTASGKLKEALYHYDPKTQDTFYDVSELQVESLGKYTANFKKVDKNGNVKVAVTAGNYYTFTVMYADDSSALIHTCLHKGNKDLGDLYAVLNRNKDAAAGDKVKSAVSAATLEFSKFISTKENNCAYDNDSLKSLLTK
monomer or dimer on the size-exclusion column ([1]; pH 5.0): dimers

B4: R39A (protein)
chain: ACTKNAIAQTGFNKDKYFNGDVWYVTDYLDLEPDDVPKAYCAALAAGTASGKLKEALYHYDPKTQDTFYDVSELQVESLGKYTANFKKVDKNGNVKVAVTAGNYYTFTVMYADDSSALIHTCLHKGNKDLGDLYAVLNRNKDAAAGDKVKSAVSAATLEFSKFISTKENNCAYDNDSLKSLLTK
monomer or dimer on the size-exclusion column ([1]; pH 5.0): dimers

B5: D30N (protein)
chain: ACTKNAIAQTGFNKDKYFNGDVWYVTDYLNLEPDDVPKRYCAALAAGTASGKLKEALYHYDPKTQDTFYDVSELQVESLGKYTANFKKVDKNGNVKVAVTAGNYYTFTVMYADDSSALIHTCLHKGNKDLGDLYAVLNRNKDAAAGDKVKSAVSAATLEFSKFISTKENNCAYDNDSLKSLLTK
monomer or dimer on the size-exclusion column ([1]; pH 5.0): monomers

B6: Hm complex: NP4 with histamine bound to the heme iron (protein)
chain: ACTKNAIAQTGFNKDKYFNGDVWYVTDYLDLEPDDVPKRYCAALAAGTASGKLKEALYHYDPKTQDTFYDVSELQVESLGKYTANFKKVDKNGNVKVAVTAGNYYTFTVMYADDSSALIHTCLHKGNKDLGDLYAVLNRNKDAAAGDKVKSAVSAATLEFSKFISTKENNCAYDNDSLKSLLTK
monomer or dimer on the size-exclusion column ([1]; all pH values, including those below 6.0): monomer | monomer or dimer on the size-exclusion column ([1]; pH 5.0): monomer

B7: K125E (protein)
chain: ACTKNAIAQTGFNKDKYFNGDVWYVTDYLDLEPDDVPKRYCAALAAGTASGKLKEALYHYDPKTQDTFYDVSELQVESLGKYTANFKKVDKNGNVKVAVTAGNYYTFTVMYADDSSALIHTCLHEGNKDLGDLYAVLNRNKDAAAGDKVKSAVSAATLEFSKFISTKENNCAYDNDSLKSLLTK
monomer or dimer on the size-exclusion column ([1]; pH 5.0): dimers

B8: NP4 apoprotein: NP4 without heme (protein)
chain: ACTKNAIAQTGFNKDKYFNGDVWYVTDYLDLEPDDVPKRYCAALAAGTASGKLKEALYHYDPKTQDTFYDVSELQVESLGKYTANFKKVDKNGNVKVAVTAGNYYTFTVMYADDSSALIHTCLHKGNKDLGDLYAVLNRNKDAAAGDKVKSAVSAATLEFSKFISTKENNCAYDNDSLKSLLTK
monomer or dimer on the size-exclusion column ([1]; pH 5.0): monomeric

B9: NP4-ImH: NP4 with imidazole bound (protein)
chain: ACTKNAIAQTGFNKDKYFNGDVWYVTDYLDLEPDDVPKRYCAALAAGTASGKLKEALYHYDPKTQDTFYDVSELQVESLGKYTANFKKVDKNGNVKVAVTAGNYYTFTVMYADDSSALIHTCLHKGNKDLGDLYAVLNRNKDAAAGDKVKSAVSAATLEFSKFISTKENNCAYDNDSLKSLLTK
monomer or dimer on the size-exclusion column ([1]; pH 5.0): dimers

B10: K125A (protein)
chain: ACTKNAIAQTGFNKDKYFNGDVWYVTDYLDLEPDDVPKRYCAALAAGTASGKLKEALYHYDPKTQDTFYDVSELQVESLGKYTANFKKVDKNGNVKVAVTAGNYYTFTVMYADDSSALIHTCLHAGNKDLGDLYAVLNRNKDAAAGDKVKSAVSAATLEFSKFISTKENNCAYDNDSLKSLLTK
monomer or dimer on the size-exclusion column ([1]; pH 5.0): dimers

B11: NP1(K1A) (protein)
chain: ACTKNALAQTGFNKDKYFNGDVWYVTDYLDLEPDDVPKRYCAALAAGTASGKLKEALYHYDPKTQDTFYDVSELQEESPGKYTANFKKVEKNGNVKVDVTSGNYYTFTVMYADDSSALIHTCLHKGNKDLGDLYAVLNRNKDTNAGDKVKGAVTAASLKFSDFISTKDNKCEYDNVSLKSLLTK
monomer or dimer on the size-exclusion column ([1]; pH 5.0): broad peak that encompasses the retention times expected for a dimer and a monomer | monomer or dimer on the size-exclusion column ([1]; pH 5.0, NO added / bound): form dimers; also recorded: two peaks, the first of which is the dimer

B12: (M0)NP1sym: (M0)NP1 containing the symmetrical heme, 2,4-dimethyldeuterohemin (protein, UniProt Q26239 24-207, looked up)
Nitrophorin-1: KCTKNALAQTGFNKDKYFNGDVWYVTDYLDLEPDDVPKRYCAALAAGTASGKLKEALYHYDPKTQDTFYDVSELQEESPGKYTANFKKVEKNGNVKVDVTSGNYYTFTVMYADDSSALIHTCLHKGNKDLGDLYAVLNRNKDTNAGDKVKGAVTAASLKFSDFISTKDNKCEYDNVSLKSLLTK
modifications: Met0; 2,4-dimethyldeuterohemin heme
NO Kd (NO dissociation) ([3]; pH 5.0): 0.218 ± 0.004 s^–1 | NO Kd (NO dissociation) ([3]; pH 7.5): 2.66 ± 0.27 s^–1

B13: Nat. N-term NP1 ^c: native N-terminal NP1 (N-terminus KC...) (protein, UniProt Q26239 24-207, looked up)
Nitrophorin-1: KCTKNALAQTGFNKDKYFNGDVWYVTDYLDLEPDDVPKRYCAALAAGTASGKLKEALYHYDPKTQDTFYDVSELQEESPGKYTANFKKVEKNGNVKVDVTSGNYYTFTVMYADDSSALIHTCLHKGNKDLGDLYAVLNRNKDTNAGDKVKGAVTAASLKFSDFISTKDNKCEYDNVSLKSLLTK
NO Kd (NO dissociation) ([3]; pH 5.0): 0.032 ± 0.011 s^–1 | NO Kd (NO dissociation) ([3]; pH 7.5): 1.11 ± 0.04 s^–1

B14: native N-terminal NP1: NP1 expressed with a leader sequence, giving the native N-terminus KCTK... (protein)
chain: KCTKNALAQTGFNKDKYFNGDVWYVTDYLDLEPDDVPKRYCAALAAGTASGKLKEALYHYDPKTQDTFYDVSELQEESPGKYTANFKKVEKNGNVKVDVTSGNYYTFTVMYADDSSALIHTCLHKGNKDLGDLYAVLNRNKDTNAGDKVKGAVTAASLKFSDFISTKDNKCEYDNVSLKSLLTK
modifications: left off: His6, C-terminal, kept
monomer or dimer on the size-exclusion column ([1]; pH 5.0, NO added / bound): form dimers

B15: A1K: site-directed mutant of NP4, M0 present (N-terminus MKCTK...) (protein)
chain: MKCTKNAIAQTGFNKDKYFNGDVWYVTDYLDLEPDDVPKRYCAALAAGTASGKLKEALYHYDPKTQDTFYDVSELQVESLGKYTANFKKVDKNGNVKVAVTAGNYYTFTVMYADDSSALIHTCLHKGNKDLGDLYAVLNRNKDAAAGDKVKSAVSAATLEFSKFISTKENNCAYDNDSLKSLLTK
monomer or dimer on the size-exclusion column ([1]; pH 5.0): monomer

B16: (M0)NP1: recombinant NP1 retaining methionine M0 at the N-terminus (MKCTK...) (protein)
chain: MKCTKNALAQTGFNKDKYFNGDVWYVTDYLDLEPDDVPKRYCAALAAGTASGKLKEALYHYDPKTQDTFYDVSELQEESPGKYTANFKKVEKNGNVKVDVTSGNYYTFTVMYADDSSALIHTCLHKGNKDLGDLYAVLNRNKDTNAGDKVKGAVTAASLKFSDFISTKDNKCEYDNVSLKSLLTK
NO Kd (NO dissociation) ([3]; pH 5.0): 0.426 ± 0.005 s^–1 | NO Kd (NO dissociation) ([3]; pH 7.5): 2.32 ± 0.07 s^–1 | monomer or dimer on the size-exclusion column ([1]; pH 5.0): not a dimer | dimer formation [1]: do not form dimers | dimer formation ([1]; listed as recombinant NP1): not a dimer at any pH | NO Kd (NO dissociation) ([4]; column pH 7.5, measured at pH 8.0 rather than pH 7.5 (footnote a)): 2.2 ± 0.01 ^a s^–1 | NO Kd (NO dissociation) ([4]; pH 5.0, ref 17): 0.20 ± 0.01 s^–1

Source: article PMC4303305 (Biochemistry, 2014)
